Screening results (PubChem BioAssay)
The list is not random: actives were taken first. Their share in the collection is about 4.6%.
OX1R antag-1: OX1R (human) antagonism | OX1R-expressing cells, FRET antagonist read-out | inhibition, % at 6.6 µM | 330,000 compounds, 1.8% hits | AID 485270; in the data active = inhibition mostly above about 38%, no sharp cut-off; inactive = mostly below about 40%
GPR7 antag: human neuropeptides B/W receptor 1 antagonism; inhibition, % at 4.4 µM; P48145; 290,000 compounds, 1.1% hits; GPR7-expressing cells, fluorescence antagonist assay; in the data active = inhibition above about 16%, passing the limit was not always enough;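 also: cells stimulated with the agonist NPW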
Target sequence (P48145 whole entry, looked up): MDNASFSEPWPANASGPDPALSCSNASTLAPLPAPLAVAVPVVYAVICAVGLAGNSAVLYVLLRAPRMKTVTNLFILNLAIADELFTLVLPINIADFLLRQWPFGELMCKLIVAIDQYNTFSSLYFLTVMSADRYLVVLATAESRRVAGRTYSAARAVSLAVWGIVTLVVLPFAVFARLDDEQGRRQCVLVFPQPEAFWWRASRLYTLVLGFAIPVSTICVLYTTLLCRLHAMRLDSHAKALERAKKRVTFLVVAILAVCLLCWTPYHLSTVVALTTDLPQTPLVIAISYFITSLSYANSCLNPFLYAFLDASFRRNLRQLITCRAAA
TAAR1 ag: human TAAR1 agonism. CHO RD-HGA16 TAAR1, Fluo-8 calcium fluorescence; vehicle wells 0%, saturating PEA agonist 100%. AID 624467. Q96RJ0. 360,000 compounds, 0.99% hits. activation, % at 3 µM;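 active = activation above the mean activation of all test compounds in the run plus 3 SD, cut at about 38% in these data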
Target sequence (Q96RJ0 whole entry, looked up): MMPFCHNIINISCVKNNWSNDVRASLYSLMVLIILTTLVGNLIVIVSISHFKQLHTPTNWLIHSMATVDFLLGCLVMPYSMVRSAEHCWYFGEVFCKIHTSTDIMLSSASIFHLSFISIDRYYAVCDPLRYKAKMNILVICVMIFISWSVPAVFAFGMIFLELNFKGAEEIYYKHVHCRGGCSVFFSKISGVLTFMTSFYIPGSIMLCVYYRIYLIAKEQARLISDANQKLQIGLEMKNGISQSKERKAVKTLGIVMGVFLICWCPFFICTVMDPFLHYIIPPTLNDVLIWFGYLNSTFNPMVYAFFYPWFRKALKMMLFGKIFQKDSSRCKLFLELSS
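Test system: RD-HGA16 (CHO) cells co-expressing Gα16 and hTAAR1; dosing: one-point dosing at 3 µM (nominal); timing: 17-24 h seeding, 75 min 37 °C dye, 30 min RT; signal: kinetic Fluo-8 calcium fluorescence; read-out basis: % activation relative to PEA EC100 response; controls: DMSO and PEA EC100; replicates: n 1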
TAAR1 antagonist: human TAAR1 antagonism; Q96RJ0; CHO RD-HGA16 TAAR1, Fluo-8 calcium fluorescence, antagonist; inhibition, % at 3 µM; 360,000 compounds, 1.5% hits;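 active = inhibition above a per-plate cutoff, the mean inhibition of test compounds on that plate plus 3 SD, cut at about 49% in these data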
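Assay system: CHO-derived RD-HGA16 cells stably expressing human TAAR1 plus Gα16. Timing: 140 s kinetic read after compound, 140 s after agonist. Technique: kinetic Fluo-8 calcium fluorescence measurement. Measure: % inhibition of agonist calcium response.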
CHO parental Ca: signal in parental CHO cells, OX1R antagonist counter-screen; 330,000 compounds, 0.63% hits; parental CHO-K1, ATP-induced calcium, Fluo-8 fluorescence; inhibition, % at 5.6 µM;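 active = inhibition above that plate's mean sample inhibition plus 3 SD, cut at about 26% in these data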
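Material: Parental CHO cells | Reagent: ATP | Compound dosing: Single nominal dose of 5.6 µM per compound | Detection: Intracellular calcium via Fluo-8 no-wash fluorescent dye | Read-out: % inhibition of ATP-induced calcium mobilization | Benchmarks: Low control ATP plus DMSO, high control DMSO only | Replicates: Singlicate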
OX1R antag-2: antagonists of human orexin 1 receptor. CHO/OX1R cells, Fluo-8 calcium fluorescence, orexin A. inhibition, % at 5 µM. 330,000 compounds, 0.43% hits. AID 434989;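 active = inhibition above its plate's threshold, mean inhibition of all tested compounds on the plate plus 3 SD, cut at about 37% in these data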
nonsel antag count: counter-screen for TAAR1 antagonists: nonselective antagonists | shares compounds with TAAR1 antagonist | 2,400 compounds, 77% hits | inhibition, % at 3 µM | counterscreen cell line, calcium fluorescence, antagonist mode; in the data active = inhibition above about 22%;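 also: CHO-Ga16 host cells stimulated with ATP at an EC80 level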
TAAR1 ant conf: human TAAR1 antagonism, confirmed. shares compounds with TAAR1 antagonist. TAAR1-expressing cells, fluorescence antagonist read-out. inhibition, % at 3 µM. 2,400 compounds, 40% hits; in the data active = inhibition above about 49%;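 also: CHO-Ga16 host cells challenged with agonist PEA near its EC80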
Ga16 nonsel ag: counter-screen for TAAR1 antagonists: nonselective Ga16 agonists; shares compounds with TAAR1 antagonist; Ga16-expressing cells, calcium fluorescence, agonist counterscreen; activation, % at 3 µM; 2,400 compounds, 18% hits; in the data active = activation above about 12%
TAAR1 ag count: counter-screen for human TAAR1 antagonists: TAAR1 agonists. shares compounds with TAAR1 antagonist. 2,400 compounds, 2% hits. AID 651955. activation, % at 3 µM. hTAAR1 cell line, fluorescence activation, agonist mode; in the data active = activation above about 37%;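 also: CHO cells stably expressing TAAR1 with calcium dye readout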
Numbers stand for hits; – = inactive; · = no result shown.

SMILES	OX1R antag-1	GPR7 antag	TAAR1 ag	TAAR1 antagonist	CHO parental Ca	OX1R antag-2	nonsel antag count	TAAR1 ant conf	Ga16 nonsel ag	TAAR1 ag count
O=C(COC(=O)c1cc[n+]([O-])cc1)Nc1ccccc1Sc1ccccc1	–	–	–	105	–	–	–	–	–	–
COC(=O)C1=C(C)N=C2SCCC(=O)N2C1c1ccc(OC(=O)c2ccco2)cc1 (configuration not stated)	·	–	–	–	·	·	·	·	·	·
CC(=O)c1ccc(S(=O)(=O)N2CCC(NC(=O)Nc3cccc(F)c3)CC2)cc1	–	–	–	–	–	–	·	·	·	·
CCCOC(=O)c1c(-c2ccc(OC)cc2)oc2ccc(-c3ccc(OC)nc3)cc12	–	–	·	·	–	–	–	·	–	·
O=C(COc1ncnc2ccccc12)NC1CCCC1	–	·	–	–	–	–	·	·	·	·
CC(C)c1ccc(/C=N/NC(=O)c2ccc(-n3cnnn3)cc2)cc1	·	·	–	66	·	·	32	–	–	–
COc1ccc2[nH]c(=O)c(CN(CC3CCCO3)C(=O)Nc3ccc(F)cc3)cc2c1 (configuration not stated)	·	–	–	81	·	·	52	66	16	–
Cc1cc(N2CCN(C(=O)OC(C)(C)C)C[C@@H]2C)ccc1N1C[C@@H](C)O[C@@H](C)C1	·	·	–	–	·	·	·	·	·	·
NC(=O)c1ccsc1NC(=O)COC(=O)/C=C/c1ccccc1	–	·	–	79	–	–	41	74	17	–
COc1cc(C)cc(OC)c1OCC(=O)Nc1cc(C)on1	–	·	–	88	–	–	–	–	–	–
CC(=O)c1cccc(NC(=O)c2cccc3c(-c4cccnc4)coc23)c1	·	·	–	75	·	·	31	52	–	–
CC1(C(=O)NS(=O)(=O)c2ccc(Cl)cc2)CCN1C(=O)CC1CC1 (configuration not stated)	·	·	–	–	·	·	·	·	·	·
Cc1cc(C)c(C)c(S(=O)(=O)N2CCN(C(=O)c3cc(=O)[nH]c4ccccc34)CC2)c1C	–	–	–	55	–	–	34	56	13	–
O=C(CN1CCN(Cc2ccccc2)CC1)Nc1ccc([N+](=O)[O-])cc1C(=O)Nc1ccccc1F	–	–	–	58	–	–	29	51	–	–
O=C(Nc1ccc2nc(-c3cccs3)[nH]c2c1)c1ccco1	–	–	–	–	–	–	·	·	·	·
CCOc1ccc(C(CC(=O)O)NC(=O)C(c2ccccc2)c2ccccc2)cc1OC (configuration not stated)	–	·	–	62.6	–	–	–	–	–	–
CCOC(=O)c1sc(NC(=O)c2cccs2)cc1C	–	–	–	–	–	–	·	·	·	·
COc1ccc2c(c1OC)C(=O)N(c1cccc(C)c1)C2	–	–	–	–	–	–	·	·	·	·
COc1ccc(CN(C)S(=O)(=O)c2nnc(NC(=O)c3ccccc3)s2)cc1OC	–	–	–	–	–	–	·	·	·	·
CCCCN(Cc1cc2ccccc2[nH]c1=O)S(=O)(=O)c1ccc(C)cc1	–	–	–	62.5	–	–	–	–	–	–
Cc1ccc2c(c1)C(=O)C(=O)N2Cc1ccc(Cl)cc1	–	·	–	55	–	–	–	–	–	–
CC(C(=O)Nc1ccccc1Br)c1ccc([N+](=O)[O-])cc1 (configuration not stated)	–	–	–	–	–	–	·	·	·	·
O=[n+]1c2c(n([O-])c3ccccc31)CCC2	–	–	·	·	–	–	·	·	·	·
COc1ccc2[nH]c(=O)c(CN(CC3CCCO3)S(=O)(=O)c3ccccc3F)cc2c1 (configuration not stated)	–	–	–	63	–	–	26	–	–	–
C[C@@H]1CN([C@@H](C)CO)C(=O)CCCn2cc(nn2)CO[C@H]1CN(C)C(=O)Nc1ccc(N2CCN(C)CC2)cc1	·	·	–	–	·	·	·	·	·	·
SMILES	OX1R antag-1	GPR7 antag	TAAR1 ag	TAAR1 antagonist	CHO parental Ca	OX1R antag-2	nonsel antag count	TAAR1 ant conf	Ga16 nonsel ag	TAAR1 ag count
COc1ccc(N(CC(=O)NCCSCc2ccco2)S(=O)(=O)c2ccccc2)cc1OC	–	–	–	–	–	–	·	·	·	·
O=C1CC(N(O)C2CC(=O)N(Cc3ccccc3)C2=O)C(=O)N1Cc1ccccc1 (configuration not stated)	–	–	–	68	–	–	33	54	–	–
S=C(Nc1ccccc1Cl)NC1CCN(Cc2ccccc2)CC1	–	–	–	–	–	–	·	·	·	·
CCOc1ccc2[nH]c(C(=O)N/N=C/c3ccc(OC)cc3)cc2c1	·	–	–	70	·	·	22	55	–	–
CCOc1ccc(NC(=O)c2ccc(NC(=O)c3ccc(CN4CCOCC4)cc3)cc2)cc1	–	–	–	61	–	–	29	–	–	–
O=C(c1cc(-c2ccncc2)nc2ccccc12)N1CCN(Cc2ccccc2)CC1	–	·	–	57	–	–	–	–	12	–
NC(=O)CC(NC(=O)c1ccccc1)c1ccc(NC2CCCC2)c([N+](=O)[O-])c1 (configuration not stated)	–	·	–	–	–	–	·	·	·	·
Cc1cccc(NC(=O)c2cc(-c3ccccn3)nc3ccccc23)c1C	–	–	–	70	–	–	34	56	–	–
O=C(NCCCN1CCOCC1)c1c(-c2ccccc2)oc2c1C(OCCCCCO)CCC2 (configuration not stated)	·	·	–	–	·	·	·	·	·	·
Cc1ccc(Nc2ncccc2C(=O)NCc2cccs2)c(C)c1	–	–	–	–	–	–	·	·	·	·
CC1(c2nnc(-c3ccccc3)o2)CC(c2c(Cl)cccc2Cl)=NO1 (configuration not stated)	–	·	–	70	–	–	23	53	–	–
COC(=O)c1ccc(NC(=O)c2cccc(N3C(=O)C4C5C=CC(C6CC56)C4C3=O)c2)cc1 (configuration not stated)	–	–	–	65	–	–	58	75	15	–
CCOCCCNC(=O)C(c1ccc(Cl)cc1)N(Cc1cccs1)C(=O)c1ccccn1 (configuration not stated)	–	–	–	71	–	–	–	–	–	–
COc1ccccc1N(C)S(=O)(=O)c1ccc(C(=O)N(C)Cc2ccc(Cl)s2)cc1	–	·	–	51	–	–	27	–	–	–
